Data as given in publication PMC8268672 (Bioorganic Chemistry, 2021).
Converted amounts (≈) assume the structure as drawn. Like-named read-outs stand apart in the source and are kept apart here.

What was measured:
[1] = tested on: Escherichia coli (ATCC 8739); test: MIC, broth microdilution; type: cell-based; details: ATCC8739, read-out: Minimum inhibitory concentration (MIC), EC
Summary of the method: (§1)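 Broth microdilution per CLSI in Mueller-Hinton broth, using two-fold serial dilutions of test compound and reference drugs from 512 to 0.25. Bacterial broth cultures were grown 2-6 h to 0.5 McFarland turbidity, then diluted with sterile solution to the final inoculum. MIC is reported in µg/mL.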

[2] = tested on: Pseudomonas aeruginosa (MCCB 0035); test: MIC, broth microdilution; type: cell-based; details: read-out: Minimum inhibitory concentration (MIC), PA
Summary of the method: as §1

[3] = tested on: Staphylococcus aureus (ATCC 29213); test: MIC, broth microdilution; type: cell-based; details: ATCC29213, read-out: Minimum inhibitory concentration (MIC), SA
Summary of the method: (§2)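 Antibacterial MICs by CLSI broth microdilution in Mueller-Hinton broth. Test compounds and standard drugs are serially diluted two-fold from 512 to 0.25. The bacterial broth culture is grown 2-6 h to a 0.5 McFarland turbidity, then adjusted with sterile solution to the final inoculum.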

[4] = tested on: Klebsiella aerogenes (NCIM-2098); test: Agar disk diffusion, inhibition zone; type: cell-based; details: 100 µg/8 mm disc, triplicate, mean ± SD
[5] = tested on: Bacillus cereus (NCIM-2458); test: MIC, broth microdilution; type: cell-based; details: NCIM2458, read-out: Minimum inhibitory concentration (MIC), BC
Summary of the method: as §1

[6] = tested on: Salmonella typhimurium (NCIM-2501); test: Agar disk diffusion, inhibition zone; type: cell-based; details: 100 µg/8 mm disc, triplicate, mean ± SD
[7] = tested on: Klebsiella aerogenes (NCIM-2098); test: MIC, broth microdilution; type: cell-based; details: NCIM2098, read-out: Minimum inhibitory concentration (MIC), KA
Summary of the method: as §2

[8] = tested on: Aspergillus fumigatus (NCIM 2081); test: Agar disk diffusion, inhibition zone; type: cell-based; details: 100 µg/8 mm disc, triplicate, mean ± SD
[9] = tested on: Lactobacillus casei (NCIM-2651); test: Agar disk diffusion, inhibition zone; type: cell-based; details: 100 µg/8 mm disc, triplicate, mean ± SD
[10] = tested on: Cryptococcus neoformans (ATCC 9011); test: Agar disk diffusion, inhibition zone; type: cell-based; details: 100 µg/8 mm disc, triplicate, mean ± SD
S. aureus DNA gyrase = S. aureus DNA gyrase (Staphylococcus aureus, UniProt P0A0K8+P20831); test: DNA Gyrase inhibition assay; type: biochemical
[11] = tested on: Aspergillus niger (NCIM 2191); test: Agar disk diffusion, inhibition zone; type: cell-based; details: 100 µg/8 mm disc, triplicate, mean ± SD
Summary of the method: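 For the fungal strain, discs soaked in test compound solution (DMSO stock diluted with distilled water) sat on seeded Mueller-Hinton agar. Clotrimazole was the reference. Incubation ran 48 h at 35 °C, in triplicate. Zone of growth inhibition recorded in mm as the mean diameter around each disc.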

[12] = tested on: Pseudomonas aeruginosa (MCCB 0035); test: Agar disk diffusion, inhibition zone; type: cell-based; details: 100 µg/8 mm disc, triplicate, mean ± SD
[13] = tested on: Aspergillus fumigatus (NCIM 2081); test: MIC, broth microdilution; type: cell-based; details: NCIM2081, read-out: Minimum inhibitory concentration (MIC), AF
Summary of the method: (§3)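 Antifungal MICs by CLSI broth microdilution in Sabouraud liquid medium. Test compounds and standard drugs are serially diluted two-fold from 512 to 0.25. The fungal broth culture is grown 24 h at 35 °C to a 0.5 McFarland turbidity, then adjusted with sterile solution to the final inoculum.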

[14] = tested on: Candida albicans (NCIM 2087); test: MIC, broth microdilution; type: cell-based; details: NCIM2087, read-out: Minimum inhibitory concentration (MIC), CA
Summary of the method: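 CLSI broth microdilution in Sabouraud liquid medium, with test compound two-fold serially diluted from 512 to 0.25. Fungal broth culture grown 24 h at 35 °C to 0.5 McFarland turbidity, then adjusted with sterile solution to a final […] inoculum. MIC expressed in µg/mL.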

[15] = tested on: Staphylococcus aureus (ATCC 29213); test: Agar disk diffusion, inhibition zone; type: cell-based; details: 100 µg/8 mm disc, triplicate, mean ± SD
Summary of the method: (§4)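 Agar disk diffusion on Mueller-Hinton agar plates seeded with a standard bacterial suspension. Test compound stock in DMSO, diluted with distilled water; 8 mm sterile filter-paper discs soaked in the solution. Ampicillin was the reference. Plates incubated at 35 °C for 24 h, in triplicate. Read-out is the average inhibition-zone diameter (mm) around each disc.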

[16] = tested on: Escherichia coli (ATCC 8739); test: Agar disk diffusion, inhibition zone; type: cell-based; details: 100 µg/8 mm disc, triplicate, mean ± SD
Summary of the method: as §4

[17] = tested on: Bacillus cereus (NCIM-2458); test: Agar disk diffusion, inhibition zone; type: cell-based; details: 100 µg/8 mm disc, triplicate, mean ± SD
[18] = tested on: Cryptococcus neoformans (ATCC 9011); test: MIC, broth microdilution; type: cell-based; details: ATCC9011, read-out: Minimum inhibitory concentration (MIC), CN
Summary of the method: as §3

[19] = tested on: Streptococcus pneumonia (ATCC 49619); test: Agar disk diffusion, inhibition zone; type: cell-based; details: 100 µg/8 mm disc, triplicate, mean ± SD
[20] = tested on: Candida albicans (NCIM 2087); test: Agar disk diffusion, inhibition zone; type: cell-based; details: 100 µg/8 mm disc, triplicate, mean ± SD
[21] = tested on: Aspergillus niger (NCIM 2191); test: MIC, broth microdilution; type: cell-based; details: NCIM2191, read-out: Minimum inhibitory concentration (MIC), AN
Summary of the method: as §3

Adeno virus-2 = test: CPE reduction assay in HEL cells; type: cell-based; details: read-out: Antiviral EC50, Adeno virus-2
Human Coronavirus (229E) = test: CPE reduction assay in HEL cells; type: cell-based; details: read-out: Antiviral EC50, Human Coronavirus (229E)
Punta Toro virus = test: CPE reduction assay in Vero cells; type: cell-based; details: read-out: Antiviral EC50, Punta Toro virus
[22] = tested on: Influenza A/H1N1 A/Ned/378/05; test: CPE reduction assay in MDCK cells; type: cell-based; details: Influenza A virus
Reovirus-1 = test: CPE reduction assay in Vero cells; type: cell-based; details: read-out: Antiviral EC50, Reovirus-1
Vaccinia virus = test: microbe, parasite or virus in culture; type: cell-based; details: Orthopoxvirus vaccinia, HEL, read-out: Antiviral EC50, Vaccinia virus
Influenza B B/Ned/537/05 = test: CPE reduction assay in MDCK cells; type: cell-based; details: Influenza B virus, read-out: Antiviral EC50, Influenza B B/Ned/537/05, MTS
[23] = tested on: Influenza A/H3N2 A/HK/7/87; test: CPE reduction assay in MDCK cells; type: cell-based; details: Influenza A virus
Vero cells = details: Vero cell cultures; microscopically detectable alteration of normal cell morphology
[24] = tested on: Madin Darby canine kidney (MDCK) cells; details: dog
[25] = tested on: Human embryonic lung (HEL) cells; details: HEL cell cultures; microscopically detectable alteration of normal cell morphology
Coxsackie virus B4 = test: CPE reduction assay in Vero cells; type: cell-based; details: Enterovirus B, read-out: Antiviral EC50, Coxsackie virus B4
MT4 cells = details: MT4 cell cultures; colorimetric MTT cell viability assay
Yellow Fever virus = test: microbe, parasite or virus in culture; type: cell-based; details: Yellow fever virus, Vero, read-out: Antiviral EC50, Yellow Fever virus
Sindbis virus = test: CPE reduction assay in Vero cells; type: cell-based; details: read-out: Antiviral EC50, Sindbis virus
Para-influenza-3 virus = test: CPE reduction assay in Vero cells; type: cell-based, Parainfluenza-3 virus; details: Vero, read-out: Antiviral EC50, Para-influenza-3 virus

Sequence of S. aureus DNA gyrase (P20831 whole entry, the tested form may be a part): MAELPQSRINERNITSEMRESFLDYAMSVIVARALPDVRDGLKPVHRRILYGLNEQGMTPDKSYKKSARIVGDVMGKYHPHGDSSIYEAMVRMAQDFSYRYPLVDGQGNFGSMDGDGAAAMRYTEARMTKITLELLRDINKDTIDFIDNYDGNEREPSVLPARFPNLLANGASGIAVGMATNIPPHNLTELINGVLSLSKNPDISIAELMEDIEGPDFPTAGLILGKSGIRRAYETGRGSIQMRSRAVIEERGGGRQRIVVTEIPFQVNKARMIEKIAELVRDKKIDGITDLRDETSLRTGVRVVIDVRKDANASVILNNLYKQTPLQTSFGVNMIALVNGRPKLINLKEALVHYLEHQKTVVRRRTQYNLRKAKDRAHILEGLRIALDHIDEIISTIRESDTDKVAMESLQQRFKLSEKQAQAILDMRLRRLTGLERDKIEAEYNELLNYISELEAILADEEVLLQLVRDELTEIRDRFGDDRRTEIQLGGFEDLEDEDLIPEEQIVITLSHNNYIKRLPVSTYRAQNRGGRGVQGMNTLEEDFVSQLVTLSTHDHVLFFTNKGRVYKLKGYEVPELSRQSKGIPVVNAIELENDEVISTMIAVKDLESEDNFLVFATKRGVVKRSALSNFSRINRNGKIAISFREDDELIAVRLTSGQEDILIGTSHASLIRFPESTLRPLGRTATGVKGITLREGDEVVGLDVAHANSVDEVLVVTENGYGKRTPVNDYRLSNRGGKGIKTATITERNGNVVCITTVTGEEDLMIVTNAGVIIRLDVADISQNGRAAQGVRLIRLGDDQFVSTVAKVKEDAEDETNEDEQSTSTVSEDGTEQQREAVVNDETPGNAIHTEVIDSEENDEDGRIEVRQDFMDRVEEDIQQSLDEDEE
Sequence of S. aureus DNA gyrase (P0A0K8 whole entry, the tested form may be a part): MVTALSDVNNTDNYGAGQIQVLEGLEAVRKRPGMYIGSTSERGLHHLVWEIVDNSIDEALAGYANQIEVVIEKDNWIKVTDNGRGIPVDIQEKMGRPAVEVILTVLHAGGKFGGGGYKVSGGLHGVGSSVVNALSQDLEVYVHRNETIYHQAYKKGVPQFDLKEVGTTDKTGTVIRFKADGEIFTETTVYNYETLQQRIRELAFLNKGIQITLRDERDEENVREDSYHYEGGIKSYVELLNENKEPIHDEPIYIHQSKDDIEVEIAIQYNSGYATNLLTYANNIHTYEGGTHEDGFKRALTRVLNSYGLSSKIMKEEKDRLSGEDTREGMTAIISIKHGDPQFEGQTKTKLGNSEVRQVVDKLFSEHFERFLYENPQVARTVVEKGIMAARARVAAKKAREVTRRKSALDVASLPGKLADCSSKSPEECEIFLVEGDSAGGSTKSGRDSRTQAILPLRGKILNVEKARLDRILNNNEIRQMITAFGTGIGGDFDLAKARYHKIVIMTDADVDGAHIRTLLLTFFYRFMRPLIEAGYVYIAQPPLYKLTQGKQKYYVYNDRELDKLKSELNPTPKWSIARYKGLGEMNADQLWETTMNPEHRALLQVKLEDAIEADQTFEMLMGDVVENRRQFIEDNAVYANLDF

Row | Compound | MIC [1] | MIC [2] | MIC [3] | Diameter of growth inhibition zone, KA [4] | MIC [5] | Diameter of growth inhibition zone, ST [6] | MIC [7] | Diameter of growth inhibition zone, AF [8] | Diameter of growth inhibition zone, LC [9] | Diameter of growth inhibition zone, CN [10] | Diameter of growth inhibition zone, AN [11] | Diameter of growth inhibition zone, PA [12] | MIC [13] | MIC [14] | Diameter of growth inhibition zone, SA [15] | Diameter of growth inhibition zone, EC [16] | Diameter of growth inhibition zone, BC [17] | MIC [18] | Diameter of growth inhibition zone, SP [19] | Diameter of growth inhibition zone, CA [20] | other results
1 | Cc1ccc(S(=O)(=O)N2C(=O)CSC2c2ccc(F)cc2)cc1 (stereo not shown) [5j, 2-(4-Fluorophenyl)-3-[(4-methylphenyl)sulfonyl]-1,3-thiazolidin-4-one] | 2 µg/mL (≈ 5.69 µM) | 2 µg/mL (≈ 5.69 µM) | 4 µg/mL (≈ 11.4 µM) | 14 ± 0.94 mm | 8 µg/mL (≈ 22.8 µM) | 18 ± 0.3 mm | 16 µg/mL (≈ 45.5 µM) | 19 ± 1.2 mm | 19 ± 0.5 mm | 13 ± 1.5 mm | 19 ± 0.6 mm | 25 ± 1.5 mm | 4 µg/mL (≈ 11.4 µM) | 4 µg/mL (≈ 11.4 µM) | 23 ± 1.1 mm | 25.9 ± 0.32 mm | 18 ± 0.5 mm | 4 µg/mL (≈ 11.4 µM) | 10 ± 0.6 mm | 21 ± 0.9 mm | IC50 (S. aureus DNA gyrase): 4.26 µM; MIC [21]: 8 µg/mL (≈ 22.8 µM)
2 | Cc1ccc(S(=O)(=O)N2C(=O)CSC2c2ccc(O)cc2)cc1 (stereo not shown) [5m, 2-(4-Hydroxyphenyl)-3-[(4-methylphenyl)sulfonyl]-1,3-thiazolidin-4-one] | 16 µg/mL (≈ 45.8 µM) | 16 µg/mL (≈ 45.8 µM) | 32 µg/mL (≈ 91.6 µM) | 10 ± 0.4 mm | 64 µg/mL (≈ 183 µM) | 12 ± 0.4 mm | 64 µg/mL (≈ 183 µM) | 10 ± 1.2 mm | 14 ± 0.64 mm | 13 ± 1.4 mm | 13 ± 0.6 mm | 15.2 ± 0.96 mm | 128 µg/mL (≈ 366 µM) | 32 µg/mL (≈ 91.6 µM) | 13 ± 0.63 mm | 15.9 ± 0.23 mm | 10 ± 0.6 mm | 64 µg/mL (≈ 183 µM) | 12 ± 2.1 mm | 15 ± 0.35 mm | EC50 (Adeno virus-2): > 100 µM; EC50 (Human Coronavirus (229E)): > 100 µM; EC50 (Punta Toro virus): > 100 µM; EC50 ([22]; read-out: Antiviral EC50, Influenza A/H1N1 A/Ned/378/05, MTS): > 100 µM; EC50 ([22]; read-out: Antiviral EC50, Influenza A/H1N1 A/Ned/378/05, visual CPE score): > 100 µM; EC50 (Reovirus-1): > 100 µM; EC50 (Vaccinia virus): > 100 µM; EC50 (Influenza B B/Ned/537/05): > 100 µM; EC50 ([23]; read-out: Antiviral EC50, Influenza A/H3N2 A/HK/7/87, MTS): > 100 µM; EC50 ([23]; read-out: Antiviral EC50, Influenza A/H3N2 A/HK/7/87, visual CPE score): > 100 µM; Minimum cytotoxic conc. (Vero cells): >100 µM; Cytotoxicity, Minimum cytotoxic conc. [24]: >100 µM; Minimum cytotoxic conc. [25]: >100 µM; EC50 (Coxsackie virus B4): > 100 µM; Minimum cytotoxic conc. (MT4 cells): >125 µM; EC50 (Yellow Fever virus): > 100 µM; MIC [21]: 64 µg/mL (≈ 183 µM); EC50 (Sindbis virus): > 100 µM; EC50 (Para-influenza-3 virus): > 100 µM
